Assay results gathered from unrelated publications.
Lines come from different studies, so protocols differ.
Target: Serine/threonine-protein kinase Nek2 (NEK2, Homo sapiens, UniProt P51955)
Residues used in one study (P51955 1-445): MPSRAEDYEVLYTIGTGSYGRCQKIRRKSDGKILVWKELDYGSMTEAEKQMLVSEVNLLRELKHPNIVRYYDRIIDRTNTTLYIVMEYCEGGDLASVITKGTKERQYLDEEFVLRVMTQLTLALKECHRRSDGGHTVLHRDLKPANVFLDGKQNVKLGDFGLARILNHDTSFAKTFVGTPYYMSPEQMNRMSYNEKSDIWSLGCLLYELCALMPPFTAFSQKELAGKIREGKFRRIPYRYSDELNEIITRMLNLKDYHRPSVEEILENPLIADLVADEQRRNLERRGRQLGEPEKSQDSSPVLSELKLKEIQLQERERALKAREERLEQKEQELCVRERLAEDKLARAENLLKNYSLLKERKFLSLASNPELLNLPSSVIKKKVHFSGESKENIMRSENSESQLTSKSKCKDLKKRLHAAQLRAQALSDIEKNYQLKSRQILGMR

Compound	read-out	action	method	concentration	endpoint	result
N#CC1(c2ccccn2)CCN(Cc2cc(C(=O)N3CCCC3)c(=O)n3ccccc23)CC1	cell-free assay	–	competition with immobilised ligand	1 µM	remaining binding	95%
Cn1c2c(Cl)c(Cl)ccc2c2cc(N)[nH]c(=O)c21	thermal stability	–	DSF	10 µM	ΔTm	1.8 °C
COc1cc(Nc2cnc(C#N)c(O[C@H](C)CN(C)C)n2)ncc1-c1cnn(C)c1	enzyme activity	inhibitor	radiometric	10 µM	remaining activity	64%
Cc1cc(NC(=O)c2cccc3cc(-c4cccc5[nH]nc(N)c45)ccc23)ccc1F	enzyme activity	inhibitor	–	0.1 µM	activity vs control	99%
Cc1c(NC(=O)c2cc(C(N)=O)nc3cc(F)ccc23)c(C(F)(F)F)nn1Cc1ccc(C(C)(C)C)cc1	cell-free assay	–	competition with immobilised ligand	1 µM	remaining binding	100%
Nc1nc(Nc2ccccc2)sc1C(=O)c1c(F)cccc1F	enzyme activity	inhibitor	–	10 µM	remaining activity	92%
CNC(=O)c1cc(Oc2ccc(NC(=O)Nc3ccc(Cl)c(C(F)(F)F)c3)cc2)ccn1	enzyme activity	inhibitor	–	0.3 µM	inhibition	-1%
Cn1c2c(Cl)c(Cl)ccc2c2cn[nH]c(=O)c21	thermal stability	–	DSF	10 µM	ΔTm	-0.6 °C
CCC(=N\O)/C(C)=C/c1ccc(F)cc1	cell-free assay	–	competition with immobilised ligand	1 µM	remaining binding	100%
Cc1sc(C(=O)NC2COC2)cc1-n1cc(NC(=O)Nc2c(F)cccc2Cl)cn1	enzyme activity	inhibitor	–	10 µM	remaining activity	88%
CC(C)c1ccc(NC(=O)c2cccs2)c(-c2nc3ccccc3[nH]c2=O)c1	enzyme activity	inhibitor	–	1 µM	activity vs control	93%
CN(c1ccnc(CNc2nc(Nc3ccc4c(c3)CC(=O)N4)ncc2C(F)(F)F)n1)S(C)(=O)=O	cell-free assay	–	competition with immobilised ligand	1 µM	remaining binding	83%
CC1(C)NC(=O)c2[nH]c3c(Cl)c(Cl)ccc3c2C1C#N (stereo not shown)	thermal stability	–	DSF	10 µM	ΔTm	-0.8 °C
O=C1Nc2ccc(Cl)cc2C1=Cc1cc(Cl)c(O)c(Cl)c1	cell-free assay	–	–	0.5 µM	remaining signal	86%
Cn1c(=O)n(-c2ccc(C(C)(C)C#N)cc2)c2c3cc(-c4cnc5ccccc5c4)ccc3ncc21	enzyme activity	inhibitor	–	10 µM	remaining activity	145%
CCCS(=O)(=O)Nc1ccc(F)c(C(=O)c2c[nH]c3ncc(-c4ccc(Cl)cc4)cc23)c1F	enzyme activity	inhibitor	–	1 µM	inhibition	< 20%
Cn1c2c(c3ccccc31)C(C#N)C(C)(C)NC2=O (stereo not shown)	thermal stability	–	DSF	10 µM	ΔTm	-0.1 °C
Cc1c(NC(=O)c2cc(C(N)=O)nc3cc(F)ccc23)c(C(F)(F)F)nn1Cc1ccc(C#N)cc1	cell-free assay	–	competition with immobilised ligand	1 µM	remaining binding	100%
CC(C)(O)[C@H]1CC[C@H](Nc2ccc3ncc(-c4cccc(C(F)(F)F)c4)n3n2)CC1	enzyme activity	inhibitor	–	1 µM	remaining activity	100%

Compound	read-out	action	method	concentration	endpoint	result
Clc1ccc(Nc2nnc(Cc3ccncc3)c3ccccc23)cc1	cell-free assay	–	–	0.5 µM	remaining signal	101%
Cc1ccc(C(=O)NCc2ccsc2)cc1C#Cc1cn(C(C)C)c2ncnc(N)c12	enzyme activity	inhibitor	–	1 µM	activity vs control	111%
COc1cc2ncnc(Nc3ccc(Oc4ccccc4)cc3C)c2cc1OC	enzyme activity	inhibitor	–	1 µM	inhibition	1%
CN(C)C1CCN(CC#Cc2nn(C3CCCC3)c3nc(NCc4ccccc4)ncc23)C1 (stereo not shown)	enzyme activity	inhibitor	FRET	10 µM	inhibition	15%
Cn1c2c(c3ccc(Cl)c(Cl)c31)C(C#N)C(C)(C)NC2=O (stereo not shown)	thermal stability	–	DSF	10 µM	ΔTm	-0.9 °C
CCCOc1ccc(OC)c(F)c1C(=O)c1ccc(C(=O)N[C@@H]2CNC[C@H]2NC(=O)c2ccc3[nH]ncc3c2)cc1	enzyme activity	inhibitor	–	10 µM	remaining activity	66%
CC(C)(C)C(=O)c1sc(NC2CCCCC2)nc1N	enzyme activity	inhibitor	–	10 µM	remaining activity	93%
CNCc1ccc(-c2cc(-c3nc(-c4ccc(S(=O)(=O)C(C)C)cc4)cnc3N)on2)cc1	enzyme activity	inhibitor	–	0.4 µM	inhibition	0%
COc1ccc2c(c1)O[C@H](c1ccc(OC)c(OC)c1)C[C@@H]2NC(=O)C1(c2ccc3c(c2)OC(F)(F)O3)CC1	cell-free assay	–	competition with immobilised ligand	1 µM	remaining binding	100%
Cc1ccc(Nc2nccc(N(C)c3ccc4c(C)n(C)nc4c3)n2)cc1S(N)(=O)=O	enzyme activity	inhibitor	–	10 µM	inhibition	91%
COc1cc(/C=C/C(=O)CC(=O)/C=C/c2ccc(O)c(OC)c2)ccc1O	enzyme activity	inhibitor	–	1 µM	activity vs control	99%
CC(C)CC(=O)N1CCc2nc(-c3ccc(Br)cc3)nc(N(C)Cc3ccccc3)c2C1	cell-free assay	–	competition with immobilised ligand	0.1 µM	remaining binding	100%
O=C1NC(=O)c2cc(Nc3ccc(F)cc3)c(Nc3ccc(F)cc3)cc21	cell-free assay	–	–	0.5 µM	remaining signal	96.3%
CC(C)(C)c1nc(-c2cccc(NS(=O)(=O)c3c(F)cccc3F)c2F)c(-c2ccnc(N)n2)s1	enzyme activity	inhibitor	radiometric	1 µM	remaining activity	83%
Nc1ncnc2occ(-c3ccc(NC(=O)Nc4cc(C(F)(F)F)ccc4F)cc3)c12	cell-free assay	inhibitor	–	20 µM	remaining signal	2.1%
CCN(CC)CCNC(=O)c1c(C)[nH]c(/C=C2\C(=O)Nc3ccc(F)cc32)c1C	enzyme activity	inhibitor	–	10 µM	inhibition	28%
CC(=O)Nc1c(C(C)=O)c(=O)n(C)c2nc(-c3ccc(Cl)cc3Cl)c(-c3ccc(Cl)cc3)cc12	cell-free assay	–	competition with immobilised ligand	1 µM	remaining binding	100%
FC(F)(F)Oc1cccc(-c2cnc3ccc(-c4ccncc4)nn23)c1	enzyme activity	inhibitor	radiometric	1 µM	activity vs control	91%
